The values that follow come from ChEMBL document CHEMBL1123430, “Potential tumor- or organ-imaging agents. 26. Polyiodinated 2-substituted triacylglycerols as hepatographic agents” (J Med Chem, 1986).

Data set [1] has as its system Rattus norvegicus. Put plainly: Distribution of radioactivity of radiolabeled compound in heart of female rats 30 minutes after intravenous administration. Type of data set: ADME, organism-based. Conditions: in vivo, 0.5 h.
The test system of data set [2] is Rattus norvegicus. Put plainly: Distribution of radioactivity of radiolabeled compound in blood of female rats 30 minutes after intravenous administration. In kind it is ADME, organism-based. The settings on record: in vivo, 0.5 h.
For data set [3], the system named is Rattus norvegicus. Put plainly: Polyacrylamide Gel Electrophoresis (PAGE) analysis of rat plasma 30 min after intravenous administration of radiolabeled compound at in high density. Type of data set: functional, organism-based. In a few lines:
(§1)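 Gels were sectioned and counted in a γ counter. Radioactivity in each band (stacking gel, LDL, HDL, albumin, below albumin) is expressed as a percentage of the total radioactivity applied to the gel, ± SEM, n = 3-5.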

In data set [4] the test system is Rattus norvegicus. Put plainly: Distribution of radioactivity of radiolabeled compound in liver of female rats 30 minutes after intravenous administration. Type of data set: ADME, organism-based. Conditions: in vivo, 0.5 h.
Data set [5] has as its system Rattus norvegicus. Put plainly: Polyacrylamide Gel Electrophoresis (PAGE) analysis of rat plasma 30 min after intravenous administration of radiolabeled compound ( below albumin). Type of data set: functional, organism-based. In a few lines: as §1
Data set [6] relates to Rattus norvegicus. Put plainly: Distribution of radioactivity of radiolabeled compound in lung of female rats 5 minutes after intravenous administration. Type of data set: ADME, organism-based. The settings on record: in vivo.
In data set [7] the test system is Rattus norvegicus. Put plainly: Polyacrylamide Gel Electrophoresis (PAGE) analysis of rat plasma 5 minutes after intravenous administration of radiolabeled compound in stacking gel. Type of data set: functional, organism-based. In outline:
(§2)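 ¹²⁵I-labeled compound, radioiodinated by exchange in a pivalic acid melt, solubilized in normal saline with Tween 20 and given iv to adult female Sprague–Dawley rats (200–250 g), 5–30 μCi/animal, 3–4 rats per time point. Plasma was run on polyacrylamide gels. Gels were sectioned and gamma counted. Radioactivity per band (stacking gel, LDL, HDL, albumin, below albumin) is given as % of total applied; mean ± SEM, n = 3-5.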

Data set [8] concerns Rattus norvegicus. Put plainly: Distribution of radioactivity of radiolabeled compound in blood of female rats 5 minutes after intravenous administration. Type of data set: ADME, organism-based. The settings on record: in vivo.
Data set [9] relates to Rattus norvegicus. Put plainly: Polyacrylamide Gel Electrophoresis (PAGE) analysis of rat plasma 5 min after intravenous administration of radiolabeled compound concentration of albumin. Type of data set: functional, organism-based. In outline: as §1
Data set [10] concerns Rattus norvegicus. Put plainly: Distribution of radioactivity of radiolabeled compound in kidney of female rats 30 minutes after intravenous administration. In kind it is ADME, organism-based. The settings on record: in vivo, 0.5 h.
For data set [11], the system named is Rattus norvegicus. Put plainly: Polyacrylamide Gel Electrophoresis (PAGE) analysis of rat plasma 30 min after intravenous administration of radiolabeled compound in albumin. In kind it is functional, organism-based. In outline:
as §1

Data set [12] deals with Rattus norvegicus. Put plainly: Distribution of radioactivity of radiolabeled compound in heart of female rats 5 minutes after intravenous administration. Type of data set: ADME, organism-based. The settings on record: in vivo.
For data set [13], the system named is Rattus norvegicus. Put plainly: Distribution of radioactivity of radiolabeled compound in kidney of female rats 5 minutes after intravenous administration. Type of data set: ADME, organism-based. Conditions: in vivo.
Data set [14] deals with Rattus norvegicus. Put plainly: Polyacrylamide Gel Electrophoresis (PAGE) analysis of rat plasma 5 minutes after intravenous administration of radiolabeled in stacking gel. In kind it is functional, organism-based. In outline: as §2
The test system of data set [15] is Rattus norvegicus. Put plainly: Distribution of radioactivity of radiolabeled compound in liver of female rats 5 minutes after intravenous administration. In kind it is ADME, organism-based. The settings on record: in vivo.
The test system of data set [16] is Rattus norvegicus. Put plainly: Polyacrylamide Gel Electrophoresis (PAGE) analysis of rat plasma 5 minutes after intravenous administration of radiolabeled compound at in high density lipoprotein. In kind it is functional, organism-based. In outline:
as §2

The subject of data set [17] is Rattus norvegicus. Put plainly: Polyacrylamide Gel Electrophoresis (PAGE) analysis of rat plasma 5 minutes after intravenous administration of radiolabeled compound (below albumin ). In kind it is functional, organism-based. In a few lines: as §2
Data set [18] has as its system Rattus norvegicus. Put plainly: Polyacrylamide Gel Electrophoresis (PAGE) analysis of rat plasma 5 minutes after intravenous administration of radiolabeled compound in low-density lipoprotein. Type of data set: functional, organism-based. In a few lines: as §2
Data set [19] concerns Rattus norvegicus. Put plainly: Distribution of radioactivity of radiolabeled compound in lung of female rats 30 minutes after intravenous administration. Type of data set: ADME, organism-based. Conditions: in vivo, 0.5 h.
In data set [20] the test system is Rattus norvegicus. Put plainly: Polyacrylamide Gel Electrophoresis (PAGE) analysis of rat plasma 30 min after intravenous administration of radiolabeled compound in low density lipoprotein. In kind it is functional, organism-based. In outline:
as §1

Data set [21] relates to Rattus norvegicus. Put plainly: Polyacrylamide Gel Electrophoresis (PAGE) analysis of rat plasma 30 min after intravenous administration of radiolabeled compound ( below albumin ). In kind it is functional, organism-based. In outline: as §1
Data set [22] deals with Rattus norvegicus. Put plainly: Polyacrylamide Gel Electrophoresis (PAGE) analysis of rat plasma after intravenous administration of radiolabeled compound at concentration of low-density lipoprotein. Type of data set: functional, organism-based. In outline:
as §2

In data set [23] the test system is Rattus norvegicus. Put plainly: Polyacrylamide Gel Electrophoresis (PAGE) analysis of rat plasma 5 min after intravenous administration of radiolabeled compound in albumin. Type of data set: functional, organism-based. In outline:
as §1

Data set [24] deals with Rattus norvegicus. Put plainly: Polyacrylamide Gel Electrophoresis (PAGE) analysis of rat plasma after intravenous administration of radiolabeled compound in high density lipoprotein. In kind it is functional, organism-based. In outline:
as §2

Data set [25] deals with Rattus norvegicus. Put plainly: Polyacrylamide Gel Electrophoresis (PAGE) analysis of rat plasma 5 minutes after intravenous administration of radiolabeled compound in high density lipoprotein. Type of data set: functional, organism-based. In a few lines:
as §2

For data set [26], the system named is Rattus norvegicus. Put plainly: Polyacrylamide Gel Electrophoresis (PAGE) analysis of rat plasma 5 minutes after intravenous administration of radiolabeled compound in albumin. Type of data set: functional, organism-based. In outline: as §2
Data set [27] deals with Rattus norvegicus. Put plainly: Polyacrylamide Gel Electrophoresis (PAGE) analysis of rat plasma after intravenous administration of radiolabeled compound concentration of stacking gel. In kind it is functional, organism-based. In outline:
as §2

Data set [28] relates to Rattus norvegicus. Put plainly: Polyacrylamide Gel Electrophoresis (PAGE) analysis of rat plasma 5 min after intravenous administration of radiolabeled compound in low-density lipoprotein. In kind it is functional, organism-based. In a few lines:
as §2

For data set [29], the system named is Rattus norvegicus. Put plainly: Polyacrylamide Gel Electrophoresis (PAGE) analysis of rat plasma 30 minutes after intravenous administration of radiolabeled compound concentration of stacking gel. In kind it is functional, organism-based. In outline:
as §1

Data set [30] deals with Rattus norvegicus. Put plainly: Percentage […]/CH3OH extract of the radiolabeled compound in rat liver 30 minutes after iv administration. In kind it is functional. In a few lines:
(§3)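 Liver and plasma were taken at 5 or 30 min. Plasma was extracted by a modified Folch procedure, and liver was homogenized and extracted. Extracts were run on TLC in hexane/ethyl acetate (5:2) for esters or THF/hexane (1:1) for acids, with unlabeled compound as reference. Plates were cut into 1-cm strips and counted. Values are percent ± SEM, n = 3-5.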

Data set [31] has as its system Rattus norvegicus. Put plainly: Percentage […]/CH3OH extract of the radiolabeled compound in rat plasma 30 minutes after iv administration. Type of data set: functional. In outline:
as §3

The subject of data set [32] is Rattus norvegicus. Put plainly: Percentage […]/CH3OH extract of the radiolabeled compound in rat plasma 5 minutes after iv administration. In kind it is functional. In outline:
as §3

In data set [33] the test system is Rattus norvegicus. Put plainly: Polyacrylamide Gel Electrophoresis (PAGE) analysis of rat plasma 30 min after intravenous administration of radiolabeled compound in low-density lipoprotein. In kind it is functional, organism-based. In outline:
as §1

Data set [34] deals with Rattus norvegicus. Put plainly: Percentage […]/CH3OH extract of the radiolabeled compound in rat liver 5 minutes after iv administration. Type of data set: functional. In a few lines: as §3
Data set [35] concerns Rattus norvegicus. Put plainly: Polyacrylamide Gel Electrophoresis (PAGE) analysis of rat plasma 5 minutes after intravenous administration of radiolabeled compound (below albumin). In kind it is functional, organism-based. In a few lines:
as §2

The subject of data set [36] is Rattus norvegicus. Put plainly: Polyacrylamide Gel Electrophoresis (PAGE) analysis of rat plasma 30 min after intravenous administration of radiolabeled compound at concentration of high density. Type of data set: functional, organism-based. In outline:
as §1

As for `Nc1c(I)cc(I)c(CC(=O)O)c1I`, the Dose in the data set with Rattus norvegicus [1] stood at 0.72%; in the data set with Rattus norvegicus [2], 2.41%; with Rattus norvegicus [4], 0.5%; in the data set on Rattus norvegicus [6], 1.49%; in the data set on Rattus norvegicus [8], 5.44%; in the data set with Rattus norvegicus [10], 5.82%. Also, the Dose in the data set with Rattus norvegicus [12] is recorded as 1.09%; in the data set on Rattus norvegicus [13], 4.62%; with Rattus norvegicus [15], 0.87%; in the data set with Rattus norvegicus [19], 1.07%. The Concentration in the data set with Rattus norvegicus [3] was 7.3%; in the data set on Rattus norvegicus [5], 7; in the data set on Rattus norvegicus [7], 1.7%; in the data set with Rattus norvegicus [9], 76; in the data set on Rattus norvegicus [11] it was 83.6; in the data set with Rattus norvegicus [14] it was 1.7%. Moreover, the Concentration in the data set on Rattus norvegicus [16] was found to be 15.8%; in the data set on Rattus norvegicus [17] it was 5.5; in the data set with Rattus norvegicus [18], 1%; in the data set with Rattus norvegicus [20], 0.4.
In the case of `CCC(Cc1c(I)cc(I)c(N)c1I)C(=O)O` (centres undefined) [IOPANOIC ACID], the Dose in the data set on Rattus norvegicus [1] is 0.46%; in the data set on Rattus norvegicus [2] it was 1.21%; with Rattus norvegicus [4], 1.46%; in the data set on Rattus norvegicus [6] it was 0.81%; in the data set with Rattus norvegicus [8], 2.19%; with Rattus norvegicus [10], 0.52%. The Dose with Rattus norvegicus [12] is given as 0.74%; in the data set on Rattus norvegicus [13], 0.71%; with Rattus norvegicus [15] it was 1.64%; in the data set on Rattus norvegicus [19] it was 0.61%. Further, the Concentration in the data set with Rattus norvegicus [7] amounted to 0.6%; in the data set on Rattus norvegicus [21], 6.7%; with Rattus norvegicus [22] it was 2.2; with Rattus norvegicus [23], 77.5; in the data set with Rattus norvegicus [11], 78.4; in the data set on Rattus norvegicus [18] it was 0.5%. Besides, the Concentration with Rattus norvegicus [24] stood at 8.7%; in the data set with Rattus norvegicus [25], 19.8; with Rattus norvegicus [26], 77.5; in the data set with Rattus norvegicus [27] it was 3.9.
Consider `CCCCCCCCCCCCCCCC(=O)OCC(COC(=O)CCCCCCCCCCCCCCC)OC(=O)C(CC)Cc1c(I)cc(I)c(N)c1I` (centres undefined), for which the Dose with Rattus norvegicus [1] was found to be 1.92%; in the data set with Rattus norvegicus [2], 3.73%; in the data set with Rattus norvegicus [4], 4.6%; in the data set on Rattus norvegicus [6], 1.15%; in the data set on Rattus norvegicus [8], 6.04%; in the data set on Rattus norvegicus [10], 0.65%. Moreover, the Dose with Rattus norvegicus [12] worked out at 0.6%; with Rattus norvegicus [13], 0.65%; in the data set on Rattus norvegicus [15], 2.16%; in the data set on Rattus norvegicus [19], 0.97%. The Concentration with Rattus norvegicus [7] is 4.6%; in the data set on Rattus norvegicus [28] it was 35.1; in the data set with Rattus norvegicus [29] it was 7.1; in the data set on Rattus norvegicus [23], 4.4; with Rattus norvegicus [11] it was 5.4; in the data set on Rattus norvegicus [17] it was 3. Besides, the Concentration came to 27.5 in the data set on Rattus norvegicus [33], 52.6 in the data set on Rattus norvegicus [25], 3 in the data set on Rattus norvegicus [35] and 54.1 in the data set on Rattus norvegicus [36]. The Activity in the data set with Rattus norvegicus [30] was 79.7%; with Rattus norvegicus [31], 92.2%; with Rattus norvegicus [32] it was 85.7%; in the data set on Rattus norvegicus [34], 84.4%.
